# Hits are enriched below; roughly 2.3% of the tested compounds scored in any of these assays.
# NPY Y2 blocker = blocks the human neuropeptide Y Y2 receptor. P49146. NPY-Y2 expressing cells, antagonist mode. inhibition, % at 2.7 µM. hit rate 0.99% among 140,000. AID 793; in the data active = inhibition above about 17%;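 note: 0% = vehicle with agonist challenge and 100% = reference antagonist with challenge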
# NPY Y1 blocker = blocks the human neuropeptide Y Y1 receptor | P25929 | HEK293-CNG Y1 cells, membrane potential fluorescence; NPY at EC95, then isoproterenol | inhibition, % at 3.6 µM | hit rate 1% among 200,000;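 active = inhibition above the campaign mean inhibition of all tested compounds plus 3 SD, cut at about 20% in these data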;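 note: 0% = DMSO wells given NPY plus isoproterenol and 100% = isoproterenol alone without NPY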
# Target sequence (P25929 whole entry, looked up): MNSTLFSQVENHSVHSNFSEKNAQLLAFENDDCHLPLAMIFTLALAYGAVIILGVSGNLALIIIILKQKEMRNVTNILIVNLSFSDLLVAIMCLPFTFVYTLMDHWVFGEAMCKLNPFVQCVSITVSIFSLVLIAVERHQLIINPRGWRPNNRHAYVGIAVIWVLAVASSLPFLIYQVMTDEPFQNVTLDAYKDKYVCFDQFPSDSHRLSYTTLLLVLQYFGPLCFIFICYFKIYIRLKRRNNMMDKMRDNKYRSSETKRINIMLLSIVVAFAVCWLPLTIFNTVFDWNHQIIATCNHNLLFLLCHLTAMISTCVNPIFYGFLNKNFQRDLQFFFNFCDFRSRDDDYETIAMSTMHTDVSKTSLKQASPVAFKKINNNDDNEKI
#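 Material: Y1- and CNG-channel-expressing HEK293 cells / Probe or stimulus: NPY 25 nM then isoproterenol 1 µM plus Ro 20-1724 25 µM / Doses: 3.6 µM single dose, DMSO 0.4% / Schedule: compound incubation 1 h at room temperature, readout 45 min post-stimulation / Signal: membrane potential fluorescence / Benchmarks: isoproterenol-only wells as full block versus NPY-plus-isoproterenol wells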
# NPY1 pot ag = human NPY-Y1 potentiation or agonism, primary screen. activation, % at 3.6 µM. P25929. NPY-Y1 expressing cells, potentiator/agonist activation. hit rate 0.37% among 220,000. AID 1304; in the data active = activation above about 33%, passing the limit was not always enough;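 note: cells stimulated with NPY at EC10 then isoproterenol at EC100; 0% = low agonist plus stimulus and 100% = saturating agonist plus stimulus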
# NPY2 pot ag = potentiators or agonists of human neuropeptide Y receptor Y2. P49146. hit rate 0.45% among 220,000. activation, % at 3.6 µM. cells expressing NPY-Y2, potentiator/agonist read-out. AID 1359; in the data active = activation above about 27%;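 note: cells stimulated with NPY near EC25 plus isoproterenol at EC100; 0% = vehicle plus submaximal agonist and 100% = vehicle plus saturating agonist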
# Calpain2 inh = calpain II (pig) inhibition; hit rate 0.37% among 220,000; inhibition, % at 16 µM; purified calpain II, fluorogenic peptide substrate, 30 min;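 active = inhibition above about 50%, limit read from the data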
# TbHK1 inh = blocks Trypanosoma brucei hexokinase 1 activity | recombinant TbHK1, G6PDH-coupled NADH A340 | inhibition, % at 10 µM | hit rate 0.11% among 220,000 | AID 1430;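 active = inhibition of 50% or more in the single-dose primary screen; inactive = inhibition below 50%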
# G6PDH counter = Leuconostoc glucose-6-phosphate dehydrogenase inhibition, counter-screen; shares compounds with TbHK1 inh; purified G6PDH, NADH absorbance, 1 h; inhibition, % at 10 µM; hit rate 7% among 210; AID 2516;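 active = at least 50% inhibition in the glucose-6-phosphate dehydrogenase coupled counterscreen; inconclusive = no clear call, values can overlap the other calls; inactive = inhibition below 50%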
# TbHK1 rescreen = T. brucei hexokinase 1 inhibition, rescreen; shares compounds with TbHK1 inh; recombinant TbHK1, G6PDH-coupled NADH A340 absorbance; inhibition, % at 10 µM; hit rate 10% among 210; AID 2560;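 active = inhibition of at least 50% in both of the two screening runs; inconclusive = at least 50% in one run, below 50% in the other; inactive = inhibition below 50% in both runs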;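 note: 0% and 100% set by the maximum and minimum signal control wells on each plate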
# An asterisk follows results filed as active; ? = inconclusive; / = no result given.
SMILES,NPY Y2 blocker,NPY Y1 blocker,NPY1 pot ag,NPY2 pot ag,Calpain2 inh,TbHK1 inh,G6PDH counter,TbHK1 rescreen
O=C(O)CSc1c(-c2cccs2)[nH]c2ccccc12,2,12,12,14,4,-22,/,/
COc1cccc(CNC(=O)c2ccc3nc[nH]c3c2)c1,1,0,16,2,1,67*,0,-1
O=C(O)CCn1nnc(-c2cccs2)n1,1,1,-14,-9,-4,54*,-3,1
COc1ccc(-c2nc3ccccc3n2Cc2ccccc2)cc1,7,5,2,2,-22,1,/,/
CC(C)c1[nH]nc2c1C(c1cccnc1)C(C#N)=C(N)O2 (configuration not stated),1,1,-5,-6,-4,52*,-11,4
CC1(C2CC(C(F)(F)F)n3nc(C(=O)O)cc3N2)CC1 (configuration not stated),/,-1,14,-10,-20,-1,/,/
S=C(Nc1cccc(Cl)c1)N(CCCN1CCCC1)Cc1cccn1Cc1ccc(Cl)cc1,/,7,6,-2,15,51*,41,13
Cc1ccc(CNC(=O)C2CNc3cc(C)ccc3O2)cc1 (configuration not stated),5,4,-19,-9,10,58*,-7,16
CC(NC(=O)CNC(=O)OCc1ccccc1)C(=O)N1CC(O)CC1C(=O)OCc1ccccc1 (configuration not stated),3,-2,1,3,5,51*,-10,-1
CSc1cccc(NC(=O)C2CCCN2S(=O)(=O)c2ccc(Br)s2)c1 (configuration not stated),0,2,8,-8,41,54*,21,14
O=C(NC(=S)NNS(=O)(=O)c1ccccc1)c1ccc([N+](=O)[O-])cc1,2,-1,2,6,5,76*,-33,1
CCCCCCCOC(=O)C[N+](C)(C)CCOC1CC2CCC1(C)C2(C)C (configuration not stated),15,13,-51,0,-9,44,/,/
COc1cc(OC)cc(C(=O)NC2CCN(CC(=O)Nc3cccc4ccccc34)CC2)c1,-3,-7,-28,-9,-15,53*,-39,-8
OC(COCc1ccccc1)CN1CCCC1 (configuration not stated),1,-2,-13,-9,-2,60*,-4,-7
COc1ccc(OC)c(-c2csc(N3CCC(c4ccccc4)CC3)n2)c1,/,2,13,5,-18,-2,/,/
O=C(Nc1c[nH]c(=O)[nH]c1=O)c1ccc2c(c1)C(=O)N(c1cccc([N+](=O)[O-])c1)C2=O,/,/,14,0,18,56*,84*,70*
CCCCOC(=O)Cn1cnc2ccc(Br)cc2c1=O,2,0,11,-9,-8,59*,-9,3
COc1ccc(CC(=O)OC(C)CN2CCCC2)cc1 (configuration not stated),2,9,-8,-19,27,56*,0,-3
NC(=O)c1cc2cc(Cc3ccccc3Cl)ccc2oc1=O,/,-2,11,15,-85,-3,/,/
COc1cccc(-n2c(SCC(N)=O)nnc2-c2ccncc2)c1,0,-1,4,9,-11,1,/,/
COc1ccc(/C(N)=N/OC(=O)COc2ccccc2Cl)cc1,7,8,-30,-6,-9,5,/,/
COc1ccc(NC(=O)C2CC(=O)N(c3cccc(C)c3C)C2)cc1 (configuration not stated),4,2,3,2,-5,56*,-6,-1
O=C(O)CSc1nc(-c2ccc(Cl)cc2)nc2c1oc1ccccc12,11,6,-28,-10,22,-2,/,/
O=c1c(O)cccc2cc(O)c(O)c(O)c12,/,/,1,-10,20,70*,-8,?
CCOC(=O)COc1c(/C=N\O)cc(Cl)cc1OC,/,-4,-6,0,35,2,/,/
SMILES,NPY Y2 blocker,NPY Y1 blocker,NPY1 pot ag,NPY2 pot ag,Calpain2 inh,TbHK1 inh,G6PDH counter,TbHK1 rescreen
CCN1/C(=C/c2ccc3cc(C)ccc3[n+]2CC)Sc2ccccc21,9,18,-95,4,47,-4,/,/
Cc1ccc(S(=O)(=O)Nc2c(C)[nH]c(=O)[nH]c2=O)cc1C,-1,7,-23,-7,-13,9,/,/
O=C(NC1CC2CCCC(C1)N2C(=O)NC1CCCCC1)c1ccc(F)cc1 (configuration not stated),0,6,2,-7,19,65*,-8,-3
O=C(Cn1cnc2ccccc21)NCc1ccccc1,2,3,-7,-3,-4,-1,/,/
CCCCCCCCCCCNC(=O)c1ccoc1C,3,4,-12,0,-18,55*,-31,86*
O=C(NC(=S)NNS(=O)(=O)c1ccccc1)c1ccccc1[N+](=O)[O-],1,-1,16,22,2,65*,-22,-1
CSc1nc2n(n1)C(c1cc(Br)ccc1F)C(C(=O)N(C)C)=C(C)N2 (configuration not stated),-1,5,-14,-2,2,63*,-6,-7
C[C@H]1C=C(C(=O)NCc2ccccc2)O[C@@H](OCc2ccc(CO)cc2)C1,/,1,-20,-17,-15,-6,/,/
CCCCCOC(=O)NCC(O)c1ccccc1 (configuration not stated),2,2,15,11,-2,53*,-2,3
O=C(CN(c1ccc(F)cc1)S(=O)(=O)c1ccccc1)NCCSC1CCCCC1,3,-1,6,-5,17,6,/,/
CCOC(=O)c1ccc(N2CCN(C(C)=O)CC2)c(NC(=O)c2cccnc2)c1,/,4,6,-1,-27,-2,/,/
CC1=NN(C(=O)Cn2nc([N+](=O)[O-])c(Br)c2C)C(O)(C(F)(F)F)C1 (configuration not stated),0,1,-1,4,7,-3,/,/
Cc1ccc(N=Nc2ccc(O)c3ncccc23)cc1,-3,-1,-13,-2,15,81*,-20,0
COc1cccc(NC(=O)c2ccc(NC(C)=O)cc2)c1,1,-1,-11,-11,-14,7,/,/
COc1cc(CCC(=O)OCC(N)=O)cc(OC)c1OC,/,2,1,2,-22,56*,-6,-5
CCC(C)(C(=O)NC1CCCCC1)N(Cc1ccco1)C(=O)c1cnccn1 (configuration not stated),8,11,-15,-17,-6,7,/,/
O=S(=O)(NCc1cccc(C(F)(F)F)c1)NCc1ccccc1F,/,4,10,-5,-15,-4,/,/
O=C1CSC(=S)N1/N=C/c1ccc(O)c(O)c1O,/,/,6,-1,31,50*,-49,35

# Assay outcomes as filed in PubChem BioAssay.
